Holding throughout (assay type): functional, Mus musculus
Assay [1] is described as follows: Proliferative activity in osteoblastic MC3T3 E1 cell culture relative to OGP(10-14). In short, it runs like this:
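MC3T3 E1 osteoblastic cells were seeded at 2 × 10⁴ cells/well in RMEM with 10% FCS at 37 °C in CO₂/air. After 46 h in serum, they were washed, kept serum-free for 2 h, then switched to RMEM with 4% fatty-acid-free BSA, with or without peptide. The peptide was freshly dissolved at 10^-6 M, diluted, and preincubated for 30 min at 37 °C. The final concentration was 10^-13 M unless otherwise specified, with some dose-response runs.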

A short description of assay [2]: (§1) Proliferative activity in fibroblastic […] cell culture relative to OGP(10-14). Summed up: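 Mouse NIH 3T3 fibroblasts from confluent cultures were seeded at 2 × 10⁴ cells/well in RMEM with 10% FCS at 37 °C in CO₂/air for 46 h, then washed and held serum-free for 2 h. Medium was then replaced with RMEM containing 4% fatty-acid-free BSA, with or without peptide. The peptide was dissolved at 10^-6 M, diluted, and pre-warmed for 30 min at 37 °C. The final concentration was 10^-11 M unless otherwise stated.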

The next assay relates to NIH3T3. Described as §1. In short, it runs like this: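 NIH 3T3 fibroblasts from confluent cultures in RMEM with 10% FCS, seeded at 2 × 10⁴ cells/well, 37 °C in CO₂/air. They were kept 46 h in FCS medium, then 2 h serum-free. Medium was switched to 4% fatty-acid-free BSA RMEM ± peptide, 10^-11 M final, preincubated 30 min at 37 °C. Read-out was cell number in triplicate wells, converted to treated/control ratio against OGP(10-14) reference.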

Non-standard residues stand in square brackets, D forms with d. Residues, ends and D or L forms follow the SMILES beside them. *: point of attachment. Desaminotyrosyl = O=C(CCc1ccc(O)cc1)*; NMeF = CN[C@@H](Cc1ccccc1)C(=O)O; Aib = CC(C)(N)C(=O)O; Ava = NCCCCC(=O)O; GABA = NCCCC(=O)O; βAla = NCCC(=O)O; Sar = CNCC(=O)O

Take `CC1(C)NC(=O)[C@H](Cc2ccc(O)cc2)NC(=O)CNC(=O)CNC(=O)[C@H](Cc2ccccc2)NC1=O` (cyclo([Aib]FGGY)): the results for the Relative potency in assay [1] and in assay [2] were 0.19 and 0.31, respectively.
In the same order, the values of `O=C(O)CNC(=O)CNC(=O)[C@H](Cc1ccccc1)NCCNC(=O)CCc1ccc(O)cc1` are 0.61 and 0.67.
In the same order, the values of `O=C1CNC(=O)CNC(=O)[C@H](Cc2ccccc2)NC(=O)CNC(=O)[C@H](Cc2ccc(O)cc2)NC(=O)CCCCN1` (cyclo([Ava]YGFGG)) are 0.14 and 0.18.
In the same order, the values of `O=C1CNC(=O)[C@@H](Cc2ccc(O)cc2)NC(=O)CNC(=O)[C@@H](Cc2ccccc2)NC(=O)CN1` are 1.03 and 1.16.
Regarding `O=C1CNC(=O)CNC(=O)[C@H](Cc2ccccc2)NC(=O)CNC(=O)[C@H](Cc2ccc(O)cc2)NC(=O)CCCN1` (cyclo(FGG[GABA]YG)), the Relative potency in assay [1] amounted to 0.2; in assay [2], 0.22.
As for `O=C1CNC(=O)[C@H](Cc2ccccc2)NC(=O)CNC(=O)[C@H](Cc2ccc(O)cc2)N1` (cyclo(FGYG)), the Relative potency in assay [1] worked out at 0.35; in assay [2], 0.43.
Taken in the same sequence, the figures for H-YPFGG-OH were 0.89 and 0.96.
For `O=C1CNC(=O)CNC(=O)[C@H](Cc2ccccc2)NC(=O)CNC(=O)[C@H](Cc2ccc(O)cc2)NC(=O)CN1` (cyclo(FGGGYG)), the Relative potency turned out to be 0.26 in assay [1] and 0.2 in assay [2].
In the same order, the values of `O=C(O)CNC(=O)CNC[C@H](Cc1ccccc1)NC(=O)CNC(=O)CCc1ccc(O)cc1` are 0.7 and 0.88.
Regarding `CN(C(=O)CNC(=O)CCc1ccc(O)cc1)[C@@H](Cc1ccccc1)C(=O)NCC(=O)NCC(=O)O` (Desaminotyrosyl-G[NMeF]GG-OH), the figures for the Relative potency in assay [1] and in assay [2] were 0.52 and 0.67, respectively.
`O=C1CNC(=O)[C@H](Cc2ccccc2)NC(=O)CNC(=O)[C@H](Cc2ccc(O)cc2)NC(=O)CN1`: the Relative potency in assay [1] stood at 0.79; in assay [2] it was 1.12.
In the case of H-GGFGY-OH, the Relative potency is 0.71 in assay [1] and 0.82 in assay [2].
`O=C1CNC(=O)[C@H](Cc2ccccc2)NC(=O)[C@@H]2CCCN2C(=O)[C@H](Cc2ccc(O)cc2)NC(=O)CN1` (cyclo(FGGYP)): the Relative potency in assay [1] was determined as 0.99; in assay [2], 0.9.
Taken in the same sequence, the figures for `O=C1CNC(=O)[C@@H](Cc2ccccc2)NC(=O)CNC(=O)[C@@H](Cc2ccc(O)cc2)NC(=O)CN1` were 0.69 and 0.84.
On to `CN(CC(=O)O)C(=O)CNC(=O)[C@H](Cc1ccccc1)NC(=O)CNC(=O)CCc1ccc(O)cc1` (Desaminotyrosyl-GFG[Sar]-OH), for which the Relative potency in assay [1] came out at 0.16; in assay [2], 0.14.
Taken in the same sequence, the figures for `O=C(O)CNCCNC(=O)[C@H](Cc1ccccc1)NC(=O)CNC(=O)CCc1ccc(O)cc1` were 0.78 and 0.8.
In the same order, the values of `O=C(O)CCCCNC(=O)[C@H](Cc1ccccc1)NC(=O)CNC(=O)CCc1ccc(O)cc1` are 0.78 and 0.88.
Regarding `N[C@H](CNCC(=O)N[C@@H](Cc1ccccc1)C(=O)NCC(=O)NCC(=O)O)Cc1ccc(O)cc1`, the Relative potency was 0.92 in assay [1] and 0.87 in assay [2].
Taken in the same sequence, the figures for `O=C1CNC(=O)[C@H](Cc2ccc(O)cc2)NC(=O)CNC(=O)[C@H](Cc2ccccc2)NC(=O)CN1` were 0.95 and 1.02.
On to H-YGFGG-OH, for which the Relative potency (in assay [1]; in the assay with NIH3T3) was 1 in each case.
As for `CN(CC(=O)NCC(=O)O)C(=O)[C@H](Cc1ccccc1)NC(=O)CNC(=O)CCc1ccc(O)cc1` (Desaminotyrosyl-GF[Sar]G-OH), the figures for the Relative potency in assay [1] and in assay [2] were 0.15 and 0.11, respectively.
Taken in the same sequence, the figures for `O=C(O)C[C@@H]1NC(=O)CNC(=O)[C@H](Cc2ccccc2)NC(=O)CNC(=O)[C@H](Cc2ccc(O)cc2)NC1=O` (cyclo(DYGFG)) were 0.14 and 0.11.
Consider `O=C(O)CNC(=O)CNC(=O)[C@H](Cc1ccccc1)NC(=O)CNCCCc1ccc(O)cc1`, for which the Relative potency is given as 0.81 in assay [1] and 0.79 in assay [2].
In the same order, the values of `O=C1CNC(=O)CNC(=O)[C@H](Cc2ccccc2)NC(=O)CNC(=O)[C@H](Cc2ccc(O)cc2)NC(=O)CCN1` (cyclo(FGG[βAla]YG)) are 0.36 and 0.37.
Regarding `CN(CC(=O)N[C@@H](Cc1ccccc1)C(=O)NCC(=O)NCC(=O)O)C(=O)CCc1ccc(O)cc1` (Desaminotyrosyl-[Sar]FGG-OH), the values for the Relative potency in assay [1] and in assay [2] were 0.31 and 0.39, respectively.

Values taken from ChEMBL document CHEMBL1135914, “Bioactive pseudopeptidic analogues and cyclostereoisomers of osteogenic growth peptide C-terminal pentapeptide, OGP(10-14)” (2002).
